Laboratory results taken from ChEMBL document CHEMBL2321876.
Active and inactive are the calls of the source. No rule for the calls is given here.

How the values were obtained:
Acinetobacter baumannii [1] = assay: Antibacterial activity against Acinetobacter baumannii ATCC 19606 using iron-deficient M9 minimal media after 15 hrs by broth microdilution assay; format: functional, organism-based; conditions: ATCC 19606 = CIP 70.34 = JCM 6841
How it was run: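 ATCC 19606 grown overnight at 30 °C on LB agar, washed twice and resuspended in M9 minimal medium with 0.2% casamino acids and 200 μM dipyridyl. Inoculated at A600 0.0003 in this medium plus 1 μM FeCl3. Inhibitors from DMSO at 100 μM final, in triplicate. Tetracycline (100 ng/mL) and 1% DMSO as controls. Incubated at 30 °C; A600 read at 15 h.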

Acinetobacter baumannii [2] = assay: Antibacterial activity against Acinetobacter baumannii ATCC 19606 using iron-replete M9 minimal media after 15 hrs by broth microdilution assay; format: functional, organism-based; conditions: ATCC 19606 = CIP 70.34 = JCM 6841
How it was run: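 ATCC 19606 grown overnight at 30 °C on LB agar, washed twice in dipyridyl-containing M9/casamino acids medium, then diluted to A600 0.0003 in M9 minimal medium with 0.2% casamino acids plus 200 μM FeCl3. Inhibitors from DMSO at 100 μM final, in triplicate. Controls were tetracycline (100 ng/mL) and 1% DMSO. Incubated at 30 °C, A600 measured at 15 h.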

[3] = Displacement of Fl-Sal-AMS from Acinetobacter baumanni BasE expressed in Escherichia coli after 30 mins by fluorescence polarization assay; parameters: species or system Acinetobacter baumannii
[4] = Displacement of Fl-Sal-AMS from Mycobacterium tuberculosis MbtA expressed in Escherichia coli after 30 mins by fluorescence polarization assay

Structure (SMILES) | Activity (Acinetobacter baumannii [1]) | Activity (Acinetobacter baumannii [2]) | Kd [3] | Kd ([3]; read-out: Kd) [µM] | Kd [4] [µM]
O=C(O)c1cc(-c2cc3ccccc3s2)nc2c1cnn2Cc1ccncc1 | inactive | inactive | – | – | –
CCCCCCCCCCCCCCCCOc1ccc(-c2cc(C(=O)O)c3cnn(Cc4ccncc4)c3n2)cc1 | inactive | inactive | ND(Insoluble) | – | –
O=C(O)c1cc(/C=C/c2ccccc2)nc2c1cnn2Cc1ccncc1 | inactive | inactive | – | 0.28 | 5.1
O=C(O)c1cc(-c2ccc(Cl)cc2)nc2c1cnn2Cc1ccncc1 | inactive | inactive | – | – | –
Cc1csc(-c2cc(C(=O)O)c3cnn(Cc4ccncc4)c3n2)c1 | inactive | inactive | – | 0.0869 | 2.54
COc1ccc(Cn2ncc3c(C(=O)O)cc(Nc4ccccc4)nc32)cc1 | inactive | inactive | – | > 100 | –
O=C(O)c1cc(-c2ccccc2)nc2c1cnn2Cc1ccco1 | inactive | inactive | – | > 100 | –
O=C(O)c1ccc(-c2cc(C(=O)O)c3cnn(Cc4ccncc4)c3n2)cc1 | inactive | inactive | – | 0.776 | 6.1
Cc1ccccc1-c1cc(C(=O)O)c2cnn(Cc3ccncc3)c2n1 | inactive | inactive | – | 2.15 | > 100
O=C(O)c1cc(-c2cncc3ccccc23)nc2c1cnn2Cc1ccncc1 | inactive | inactive | – | 7.73 | > 100
O=C(O)c1cc(-c2ccccc2-c2ccccc2Cl)nc2c1cnn2Cc1ccncc1 | inactive | inactive | – | 19.7 | > 50
C#Cc1cc(C(=O)O)c2cnn(Cc3ccncc3)c2n1 | inactive | inactive | – | 2.04 | 18.5
O=C(O)c1cc(-c2ccccc2)nc2c1cnn2Cc1cccnc1 | inactive | inactive | – | > 100 | –
CC(=O)c1ccc(-c2cc(C(=O)O)c3cnn(Cc4ccncc4)c3n2)s1 | inactive | inactive | – | – | –
O=C(O)c1cc(-c2cncnc2)nc2c1cnn2Cc1ccncc1 | inactive | inactive | – | 0.583 | 13.6
O=C(O)c1cc(-c2ccc([N+](=O)[O-])cc2)nc2c1cnn2Cc1ccncc1 | inactive | inactive | – | – | –
Cc1ccsc1-c1cc(C(=O)O)c2cnn(Cc3ccncc3)c2n1 | inactive | inactive | – | 0.34 | 19.2
O=C(O)c1cc(-c2ccccc2)cc2c1cnn2Cc1ccncc1 | inactive | inactive | – | 0.0848 | 27.6
CC(=O)Nc1ccc(-c2cc(C(=O)O)c3cnn(Cc4ccncc4)c3n2)cc1 | inactive | inactive | – | 0.747 | 4.2

Structure (SMILES) | Activity (Acinetobacter baumannii [1]) | Activity (Acinetobacter baumannii [2]) | Kd [3] | Kd ([3]; read-out: Kd) [µM] | Kd [4] [µM]
O=C(O)c1cc(-c2cccc3cccnc23)nc2c1cnn2Cc1ccncc1 | inactive | inactive | – | 0.776 | 22.5
CCCCCCCCCCCCOc1ccc(-c2cc(C(=O)O)c3cnn(Cc4ccncc4)c3n2)cc1 | inactive | inactive | – | 28.4 | > 50
O=C(O)c1cc(-c2ccccc2Cl)nc2c1cnn2Cc1ccncc1 | inactive | inactive | – | 2.48 | > 100
Cc1ccc(-c2cc(C(=O)O)c3cnn(Cc4ccncc4)c3n2)cc1 | inactive | inactive | – | 0.212 | 1.44
O=C(O)c1cc(-c2cccs2)nc2c1cnn2Cc1ccncc1 | inactive | inactive | – | 0.443 | 6.68
C=Cc1cc(C(=O)O)c2cnn(Cc3ccncc3)c2n1 | inactive | inactive | – | 1.9 | > 100
Cc1ccc(-c2cc(C(=O)O)c3cnn(Cc4ccncc4)c3n2)s1 | inactive | inactive | – | 0.0076 | 2.6
N#Cc1ccc(-c2cc(C(=O)O)c3cnn(Cc4ccncc4)c3n2)cc1 | inactive | inactive | – | – | –
O=C(O)c1cc(C#Cc2ccccc2)nc2c1cnn2Cc1ccncc1 | inactive | inactive | – | 0.421 | 3
COc1cc(-c2cc(C(=O)O)c3cnn(Cc4ccncc4)c3n2)ccc1C(=O)O | inactive | inactive | – | 1.7 | 49.9
CSc1ccc(-c2cc(C(=O)O)c3cnn(Cc4ccncc4)c3n2)cc1 | inactive | inactive | – | – | –
O=C(O)c1cc(-c2ccccc2O)nc2c1cnn2Cc1ccncc1 | inactive | inactive | – | 0.255 | 6.5
Cc1cccc(-c2cc(C(=O)O)c3cnn(Cc4ccncc4)c3n2)c1 | inactive | inactive | – | 0.158 | 7.4
O=C(O)c1cc(-c2cn[nH]c2)nc2c1cnn2Cc1ccncc1 | inactive | inactive | – | 2.3 | 27.9
O=C(O)c1cc(-c2ccccc2)nc2c1cnn2Cc1ccc(O)cc1 | inactive | inactive | – | 0.556 | > 100
O=C(O)c1cc(-c2ccc(O)cc2)nc2c1cnn2Cc1ccncc1 | inactive | inactive | – | 0.00885 | 3.7
O=C(O)c1cc(NCc2ccccc2)nc2c1cnn2Cc1ccncc1 | inactive | inactive | – | 2.32 | 6.02
NC(=O)c1cc(-c2ccccc2)nc2c1cnn2Cc1ccncc1 | inactive | inactive | – | 0.0668 | 8.57
O=C(O)c1cc(-c2ccccc2)cc2nn(Cc3ccncc3)cc12 | inactive | inactive | – | 66.4 | 58

Structure (SMILES) | Activity (Acinetobacter baumannii [1]) | Activity (Acinetobacter baumannii [2]) | Kd [3] | Kd ([3]; read-out: Kd) [µM] | Kd [4] [µM]
Nc1ccc(-c2cc(C(=O)O)c3cnn(Cc4ccncc4)c3n2)cc1 | inactive | inactive | – | 0.0782 | 4.08
O=C(O)c1cc(-c2cccc(-c3ccccc3)c2)nc2c1cnn2Cc1ccncc1 | inactive | inactive | – | 0.164 | 3.6
CCNC(=O)c1cc(-c2ccccc2)nc2c1cnn2Cc1ccncc1 | inactive | inactive | – | 0.908 | > 50
O=C(O)c1cc(-c2ccccc2)cc2c1ccn2Cc1ccncc1 | inactive | inactive | – | 52.2 | 161
CN(C)c1ccc(-c2cc(C(=O)O)c3cnn(Cc4ccncc4)c3n2)cc1 | inactive | inactive | – | 0.628 | 1.7
O=c1cc(-c2ccccc2)[nH]c2c1cnn2Cc1ccncc1 | inactive | inactive | – | > 100 | –
COc1ccc(Cn2ncc3c(C(=O)O)cc(-c4ccccc4)nc32)cc1 | inactive | inactive | – | > 100 | –
O=C(O)c1cc(-c2ccc(Br)cc2)nc2c1cnn2Cc1ccncc1 | inactive | inactive | – | – | –
CC(=O)c1ccc(-c2cc(C(=O)O)c3cnn(Cc4ccncc4)c3n2)cc1 | inactive | inactive | – | – | –
O=C(O)c1cc(-c2ccc(-c3ccc(Cl)nc3)nc2)nc2c1cnn2Cc1ccncc1 | inactive | inactive | – | – | –
O=C(O)c1cc(-c2ccccc2)nc2[nH]ncc12 | inactive | inactive | – | > 100 | –
CS(=O)(=O)c1ccc(-c2cc(C(=O)O)c3cnn(Cc4ccncc4)c3n2)cc1 | inactive | inactive | – | – | –
O=C(O)c1cc(=O)[nH]c2c1cnn2Cc1ccncc1 | inactive | inactive | – | > 100 | –
CC(C)n1ncc2c(C(=O)O)cc(-c3ccccc3)nc21 | inactive | inactive | – | > 500 | –
O=C(O)c1cc(-c2ccc(Cl)nc2)nc2c1cnn2Cc1ccncc1 | inactive | inactive | – | – | –
O=C(O)c1cc(-c2ccccc2)nc2c1cnn2Cc1ccccc1 | inactive | inactive | – | > 100 | –
O=C(O)c1cc(-c2ccc(C(F)(F)F)cc2)nc2c1cnn2Cc1ccncc1 | inactive | inactive | – | – | –
CCn1ncc2c(C(=O)O)cc(-c3ccccc3)nc21 | inactive | inactive | – | > 500 | –
O=C(O)c1ccc(-c2cc(C(=O)O)c3cnn(Cc4ccncc4)c3n2)cc1O | inactive | inactive | – | – | –
